From ChEMBL document CHEMBL2203283, “Novel coumarin derivatives bearing N-benzyl pyridinium moiety: potent and dual binding site acetylcholinesterase inhibitors” (Bioorg Med Chem, 2012) come the findings set out here.

The structures appear in SMILES notation. Converted amounts (≈) assume the structure as drawn.

The nature of experiment [1]: Antioxidant activity of compound assessed as ferric reducing antioxidant power. Format: functional. A digest of the protocol:
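Modified FRAP assay. Reagent mixed from 300 mM acetate buffer pH 3.6, 10 mM TPTZ in 40 mM HCl, and 20 mM ferric chloride hexahydrate solution. Ascorbic acid and BHT served as references.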

The subject of experiment [2] is Radical scavenging activity. Briefly: Antioxidant activity of compound assessed as DPPH radical scavenging activity. Format: functional. A digest of the protocol:
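DPPH radical scavenging: compounds at five concentrations across a 0–25 range in methanol, mixed with 0.3 mM DPPH ethanol solution and left 30 min in the dark at room temperature. Absorbance read at 518 nm, with a compound-plus-methanol reading blank and a DPPH-plus-methanol negative control. % inhibition = [(A_B−A_A)/A_B]×100; IC50 calculated; ascorbic acid as reference.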
(In general: DPPH is a stable violet radical that fades when it is reduced.)

Experiment [3] concerns the target Cholinesterase (Equus caballus, UniProt P81908). The experiment in a line: Inhibition of equine serum BuChE using acetylthiocholine iodide as substrate by Ellman's method. A general note: In Ellman's method for cholinesterases, released thiocholine reacts with DTNB.
Experiment [4] is described as follows: Selectivity ratio of IC50 for equine serum BuChE to IC50 for electric eel AChE. A digest of the protocol: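 Ellman assay with electric eel AChE and equine serum BuChE, run by the same method. Compounds are diluted in 0.1 M phosphate buffer, pH 8.0, and preincubated 15 min at 25 °C. Substrate is acetylthiocholine iodide with DTNB, read as absorbance rate at 412 nm over 6 min. Five concentrations are tested in triplicate, with IC50 taken graphically. Ratio = IC50(BuChE)/IC50(AChE).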

Experiment [5] deals with Acetylcholinesterase (Electrophorus electricus, UniProt O42275). The experiment in a line: Inhibition of electric eel AChE using acetylthiocholine iodide as substrate by Ellman's method.
Acetylcholinesterase, sequence (O42275 whole entry): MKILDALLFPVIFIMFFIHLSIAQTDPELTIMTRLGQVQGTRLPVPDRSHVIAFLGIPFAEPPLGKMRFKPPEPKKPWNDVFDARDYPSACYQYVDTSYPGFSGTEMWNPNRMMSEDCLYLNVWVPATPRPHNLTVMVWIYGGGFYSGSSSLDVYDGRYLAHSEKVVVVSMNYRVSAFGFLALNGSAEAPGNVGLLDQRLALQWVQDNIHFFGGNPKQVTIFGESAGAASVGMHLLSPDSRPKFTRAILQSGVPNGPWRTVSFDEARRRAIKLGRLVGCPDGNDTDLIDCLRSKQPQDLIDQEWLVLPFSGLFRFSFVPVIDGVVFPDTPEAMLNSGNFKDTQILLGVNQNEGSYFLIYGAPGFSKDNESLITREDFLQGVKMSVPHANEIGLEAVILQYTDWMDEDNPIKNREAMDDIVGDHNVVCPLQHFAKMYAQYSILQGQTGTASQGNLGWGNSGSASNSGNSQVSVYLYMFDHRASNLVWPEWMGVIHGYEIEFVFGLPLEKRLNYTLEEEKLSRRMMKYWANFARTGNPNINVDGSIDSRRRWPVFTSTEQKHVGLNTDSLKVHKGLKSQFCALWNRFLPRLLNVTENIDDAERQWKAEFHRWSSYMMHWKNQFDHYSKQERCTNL

The IC50 is the point on the concentration scale where inhibition reaches its midpoint.

Cholinesterase, sequence (P81908 whole entry): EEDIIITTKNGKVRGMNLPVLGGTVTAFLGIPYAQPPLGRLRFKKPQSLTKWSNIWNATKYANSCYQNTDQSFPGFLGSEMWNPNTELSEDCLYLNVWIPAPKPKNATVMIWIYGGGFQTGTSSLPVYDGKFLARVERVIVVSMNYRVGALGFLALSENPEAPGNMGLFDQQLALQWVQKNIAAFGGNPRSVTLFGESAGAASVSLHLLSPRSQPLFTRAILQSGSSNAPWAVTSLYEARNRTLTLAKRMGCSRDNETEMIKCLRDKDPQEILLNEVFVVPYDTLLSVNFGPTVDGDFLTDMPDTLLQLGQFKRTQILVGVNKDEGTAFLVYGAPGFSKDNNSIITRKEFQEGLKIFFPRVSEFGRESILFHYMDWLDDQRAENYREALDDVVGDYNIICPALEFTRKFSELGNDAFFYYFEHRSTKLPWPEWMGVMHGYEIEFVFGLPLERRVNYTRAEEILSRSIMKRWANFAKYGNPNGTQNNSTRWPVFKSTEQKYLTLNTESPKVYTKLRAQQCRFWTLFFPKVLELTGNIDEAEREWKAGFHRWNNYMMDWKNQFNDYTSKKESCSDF

As for `O=C(/C=C/c1cc[n+](Cc2ccc(F)cc2)cc1)c1cc2cc(Br)ccc2oc1=O.[Cl-]`, the Activity in experiment [1] is less than 150. Further, the IC50 in experiment [2] is greater than 25 µg/mL; in experiment [3], 494 nM; in experiment [5], 0.46 nM. For the same compound, the Ratio IC50 in experiment [4] was determined as 1070.

Turning to `O=C(/C=C/c1cc[n+](Cc2ccc(F)cc2)cc1)c1cc2ccccc2oc1=O.[Cl-]`, the Activity in experiment [1] was less than 150. Moreover, the IC50 in experiment [2] was greater than 25 µg/mL; in experiment [3], 910 nM; in experiment [5] it was 760 nM. In addition, the Ratio IC50 in experiment [4] was found to be 1.2.

For `COc1cccc2cc(C(=O)/C=C/c3cc[n+](Cc4ccc(Cl)c(Cl)c4)cc3)c(=O)oc12.[Cl-]`, the Activity in experiment [1] is less than 150. For the same compound, the values for the IC50 in experiment [2], in experiment [3] and in experiment [5] were greater than 25 µg/mL, 5790 nM and 440 nM, respectively. For the same compound, the Ratio IC50 in experiment [4] was 13.6.

Consider `O=C(/C=C/c1cc[n+](Cc2ccccc2F)cc1)c1cc2cc(Br)ccc2oc1=O.[Cl-]`, for which, in experiment [1], the Activity was less than 150. The IC50 was greater than 25 µg/mL in experiment [2], 489 nM in experiment [3] and 0.11 nM in experiment [5]. The Ratio IC50 in experiment [4] worked out at 4440.

On to `COc1cccc2cc(C(=O)/C=C/c3cc[n+](Cc4ccc(CCl)cc4)cc3)c(=O)oc12.[Cl-]`, for which the Activity in experiment [1] was less than 150. Also, the 50% inhibitory concentration (IC50) was greater than 25 µg/mL in experiment [2], 15100 nM in experiment [3] and 1600 nM in experiment [5]. The Ratio IC50 in experiment [4] was 9.4.

As for `COc1cccc2cc(C(=O)/C=C/c3cc[n+](Cc4ccccc4F)cc3)c(=O)oc12.[Br-]`, the Activity in experiment [1] was less than 150. In addition, the values for the concentration for half-maximal inhibition (IC50) in experiment [2], in experiment [3] and in experiment [5] were greater than 25 µg/mL, 329 nM and 26 nM, respectively. In experiment [4], the Ratio IC50 was 12.6.

For the compound `COc1cccc2cc(C(=O)/C=C/c3cc[n+](Cc4cccc(Cl)c4Cl)cc3)c(=O)oc12.[Cl-]`, the Activity in experiment [1] was less than 150. Further, the IC50 in experiment [2] was greater than 25 µg/mL; in experiment [3] it was 6800 nM; in experiment [5] it was 120 nM. For the same compound, the Ratio IC50 in experiment [4] came to 57.

`COc1cccc2cc(C(=O)/C=C/c3cc[n+](Cc4cccc(F)c4)cc3)c(=O)oc12.[Cl-]`: the Activity in experiment [1] was less than 150. For the same compound, the half-inhibitory concentration (IC50) is greater than 25 µg/mL in experiment [2], 2100 nM in experiment [3] and 0.47 nM in experiment [5]. Moreover, the Ratio IC50 in experiment [4] came out at 4470.

In the case of `COc1cccc2cc(C(=O)/C=C/c3cc[n+](Cc4ccccc4C)cc3)c(=O)oc12.[Cl-]`, in experiment [1], the Activity was less than 150. Further, the IC50 in experiment [2] was greater than 25 µg/mL; in experiment [3] it was 342 nM; in experiment [5], 0.16 nM. In experiment [4], the Ratio IC50 was found to be 2140.

Regarding `COc1cccc2cc(C(=O)/C=C/c3cc[n+](Cc4cccc(C#N)c4)cc3)c(=O)oc12.[Br-]`, the Activity in experiment [1] is less than 150. Further, the results for the IC50 in experiment [2], in experiment [3] and in experiment [5] were greater than 25 µg/mL, 1000 nM and 76 nM, respectively. In addition, in experiment [4], the Ratio IC50 amounted to 13.1.

For `COc1cccc2cc(C(=O)/C=C/c3cc[n+](Cc4cccc(C)c4)cc3)c(=O)oc12.[Cl-]`, the Activity in experiment [1] was less than 150. For the same compound, the figures for the half-maximal inhibitory concentration (IC50) in experiment [2], in experiment [3] and in experiment [5] were greater than 25 µg/mL, 11200 nM and 800 nM, respectively. Moreover, the Ratio IC50 in experiment [4] was determined as 14.

As to `O=C(/C=C/c1cc[n+](Cc2ccccc2F)cc1)c1cc2ccccc2oc1=O.[Cl-]`, the Activity in experiment [1] is less than 150. Further, the IC50 in experiment [2] is greater than 25 µg/mL; in experiment [3], 848 nM; in experiment [5] it was 540 nM. Further, the Ratio IC50 in experiment [4] came out at 1.57.

As to `COc1cccc2cc(C(=O)/C=C/c3cc[n+](Cc4cccc(Cl)c4)cc3)c(=O)oc12.[Cl-]`, in experiment [1], the Activity was less than 150. The half-inhibitory concentration (IC50) in experiment [2] is greater than 25 µg/mL; in experiment [3], 560 nM; in experiment [5], 86 nM. In addition, in experiment [4], the Ratio IC50 is 6.5.

As to `O=C1O[C@H]([C@@H](O)CO)C(O)=C1O` [ASCORBIC ACID], in experiment [1], the Activity stood at 1890. The IC50 in experiment [2] turned out to be 3.6 µg/mL (≈ 20.4 µM).

For `COc1cccc2cc(C(=O)/C=C/c3cc[n+](Cc4ccccc4)cc3)c(=O)oc12.[Cl-]`, in experiment [1], the Activity was less than 150. Further, in experiment [2], the IC50 was greater than 25 µg/mL.

In the case of `COc1cccc2cc(C(=O)/C=C/c3cc[n+](Cc4ccc(C)cc4)cc3)c(=O)oc12.[Cl-]`, the Activity in experiment [1] was less than 150. The 50% inhibitory concentration (IC50) in experiment [2] is greater than 25 µg/mL; in experiment [3], 27000 nM; in experiment [5], 3650 nM. Further, in experiment [4], the Ratio IC50 is 7.4.

On to `COc1cccc2cc(C(=O)/C=C/c3cc[n+](Cc4ccc(F)cc4)cc3)c(=O)oc12.[Cl-]`, for which the Activity in experiment [1] was less than 150. For the same compound, the IC50 in experiment [2] was greater than 25 µg/mL; in experiment [3] it was 931 nM; in experiment [5], 472 nM. Further, the Ratio IC50 in experiment [4] was 1.97.

Consider `COc1cccc2cc(C(=O)/C=C/c3cc[n+](Cc4ccccc4Cl)cc3)c(=O)oc12.[Cl-]`, for which the Activity in experiment [1] is less than 150. Moreover, the IC50 in experiment [2] was greater than 25 µg/mL; in experiment [3], 125 nM; in experiment [5], 0.46 nM. Further, the Ratio IC50 in experiment [4] worked out at 272.

Regarding `COc1ccc(C[n+]2ccc(/C=C/C(=O)c3cc4cccc(OC)c4oc3=O)cc2)cc1.[Cl-]`, the Activity in experiment [1] is less than 150. Also, the figures for the half-maximal inhibitory concentration (IC50) in experiment [2], in experiment [3] and in experiment [5] were greater than 25 µg/mL, 971 nM and 1470 nM, respectively. Moreover, the Ratio IC50 in experiment [4] was 0.7.

For `COc1cccc2cc(C(=O)/C=C/c3cc[n+](Cc4c(F)cccc4[N+](=O)[O-])cc3)c(=O)oc12.[Cl-]`, the Activity in experiment [1] was less than 150. For the same compound, the IC50 in experiment [2] was greater than 25 µg/mL; in experiment [3], 685 nM; in experiment [5], 330 nM. Also, the Ratio IC50 in experiment [4] came out at 2.1.
